Source: PubChem BioAssay (several laboratories)
Sampled rows, rich in hits. Any-hit rate of the full collection: about 4.1%.
MEKK3 PB1 HTS = modulators of MEKK3-MEK5 PB1 binding, primary screen, biochemical, wildtype MEKK3, multiplex bead flow cytometry, Alexa488-MEK5; bead-based flow cytometry, Alexa488-MEK5 binding to MEKK3; actives lie on both sides; 0 = blocked by unlabeled MEK5, 100 = vehicle; binding response (% of control), % at 10 µM; actives 1.4% (n = 290,000);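 active = binding response more than 3 SD above or below the average of its plate-row segment, actives on both sides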;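 also: Alexa488 bead fluorescence after subtracting the streptavidin-only scavenger bead signal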
Target sequence (Q99759 whole entry, looked up): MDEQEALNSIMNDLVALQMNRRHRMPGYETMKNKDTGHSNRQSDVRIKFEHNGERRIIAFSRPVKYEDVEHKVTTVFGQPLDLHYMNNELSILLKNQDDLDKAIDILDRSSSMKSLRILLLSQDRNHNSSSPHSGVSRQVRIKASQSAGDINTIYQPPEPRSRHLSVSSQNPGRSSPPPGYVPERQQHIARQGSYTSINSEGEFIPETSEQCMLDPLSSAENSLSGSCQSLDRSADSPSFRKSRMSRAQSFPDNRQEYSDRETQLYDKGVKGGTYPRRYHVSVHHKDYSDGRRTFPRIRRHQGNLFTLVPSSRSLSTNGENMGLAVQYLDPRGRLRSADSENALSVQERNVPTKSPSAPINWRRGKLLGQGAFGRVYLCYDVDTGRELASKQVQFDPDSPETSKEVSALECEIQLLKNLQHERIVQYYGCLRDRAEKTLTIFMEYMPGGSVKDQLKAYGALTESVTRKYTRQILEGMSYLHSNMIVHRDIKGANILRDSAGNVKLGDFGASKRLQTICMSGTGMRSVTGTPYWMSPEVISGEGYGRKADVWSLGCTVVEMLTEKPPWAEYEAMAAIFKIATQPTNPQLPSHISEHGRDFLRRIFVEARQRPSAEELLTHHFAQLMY
DNA FID counter = compounds displacing fluorescent DNA intercalator, primary screen, artefact control for HCV NS3 helicase inhibitor project, biochemical, FID fluorescence; actives 0.17% (n = 290,000); DNA fluorescent intercalator displacement; inhibition, % at 7.9 µM; in the data active = inhibition above about 37%;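 also: 0% = vehicle and 100% = reference compound; higher means more ethidium bromide displaced from hairpin DNA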
NS3 helicase inh = inhibitors of HCV NS3 helicase, primary screen, biochemical, Cy5 molecular beacon fluorescence; NS3 helicase DNA unwinding; inhibition, % at 10.9 µM; actives 0.56% (n = 290,000);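 active = inhibition above the mean of all tested compounds plus 3 SD, set per campaign, cut at about 35% in these data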;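 also: 0% = DMSO wells and 100% = thioflavine S control wells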
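System: NS3 helicase fragment of HCV / Schedule: 1 h at 25 °C / Control set: DMSO alone as 0% and 110 µM thioflavine S as 100% / Reagent: Cy5/quencher beacon DNA duplex and ATP to start / Technique: Cy5 fluorescence / Replication: singlicate / Evaluation: % inhibition of end-to-start signal ratio versus controls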
MEKK2 WT-MEK5 = modulators of MEK5 binding to wildtype MEKK2, primary screen, biochemical, multiplex bead flow cytometry, Alexa488-MEK5 | Mitogen-activated protein kinase kinase kinase 2 (Homo sapiens), Q9Y2U5 | AID 1531, 2009 | Alexa488-MEK5 binding to MEKK2 WT; actives lie on both sides | binding response (% of control), % at 10 µM | actives 1.1% (n = 290,000); in the data active = binding response below about 67% or above about 130%
MEKK2mut PB1 HTS = MEK5 binding signal on mutant MEKK2 PB1, primary screen, biochemical, multiplex bead flow cytometry, Alexa488-MEK5; Alexa488-MEK5 binding to MEKK2 mutant; AID 1530, 2009; actives 0.35% (n = 290,000); percent response, % at 10 µM; in the data active = percent response above about 24%, passing the limit was not always enough
T cruzi repl = inhibitors of intracellular T. cruzi growth, primary screen, luminescence, NIH3T3 host cells; T. cruzi beta-gal in NIH3T3, 90 h; inhibition, % (test concentration not listed); actives 1.4% (n = 300,000);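 active = mean inhibition across valid replicates above about 55%, limit read from the data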;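 also: signal also drops with host cell toxicity which is not excluded here; 0% = plate median of DMSO wells and 100% = zero luminescence signal; higher percent means less beta-gal luminescence so fewer parasites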
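System: mouse NIH/3T3 fibroblasts infected with β-gal-expressing T. cruzi Tulahuen C4 / Input: NIH/3T3 cells, 5,000 per well / Buffer or medium: Low-serum DMEM with 2% FBS / Probe or stimulus: 5000 reporter trypomastigotes per well / Schedule: ≥90 h infection period, 3 h prior cell attachment / Measured by: GalScreen luminescence, 60 min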
* = called active by the depositor; · = no result shown.

SMILES | MEKK3 PB1 HTS | DNA FID counter | NS3 helicase inh | MEKK2 WT-MEK5 | MEKK2mut PB1 HTS | T cruzi repl
CCC1=Nc2cc(C(=O)NCCCN3CCOCC3)ccc2Sc2ccccc21 | 98 | 26 | -29 | 103 | 2 | 26
CCCCOc1ccccc1/C=N/NC(=O)CC#N | 124 | 0 | 11 | 104 | -1 | -3
COc1ccc(C2C(C(=O)c3ccc(C)o3)=C(O)C(=O)N2Cc2cccnc2)cc1 (configuration not stated) | 100 | -37 | 6 | 99 | 2 | -12
CC(C(=O)Nc1ccc(F)c(F)c1F)N(C)CC(=O)Nc1ccccc1Br (configuration not stated) | 99 | -24 | 2 | 108 | 10 | 102*
O=[N+]([O-])c1nn(-c2ccc3c(c2)OCCO3)n(O)c1=NC1CCCCCC1 | 97 | -5 | -15 | 102 | 3 | 59*
COC(=O)C1(CCSC)NC(c2ccccc2OC)C2C(=O)N(C)C(=O)C21 (configuration not stated) | 92 | 0 | -3 | 87 | -2 | -7
COC(=O)c1cc2ccsc2n1CC(=O)Nc1ccc(N(C)C)cc1 | 105 | 2 | 4 | 108 | 8 | 55*
CCOc1ccc(NS(=O)(=O)c2ccc(-c3ccc(=O)[nH]n3)o2)cc1 | 100 | -7 | 5 | 101 | 1 | 5
CC(C)c1csc(CN2CCC(CO)(Cc3cccc(F)c3)CC2)n1 | 96 | -10 | -13 | 90 | -10 | 68*
CCOC(=O)c1sc2nc(CC(=O)OC)nc(N3CCN(c4ccc(OC)cc4)CC3)c2c1C | 106 | -18 | -4 | 104 | 3 | 63*
COc1ccc(C(=O)c2ccccc2)c(OCC(=O)NC2CC2)c1 | 90 | -22 | -4 | 94 | -5 | 1
CCCCCCSc1ccc(-c2nc3ccc(C)cn3c2NCc2ccccc2)cc1OC | · | · | · | · | · | 56*
Cc1c(C(=O)N2CCN(Cc3ccc4c(c3)OCO4)CC2)sc2ncnc(N3CCN(c4ccccc4F)CC3)c12 | 96 | -37 | -15 | 96 | -1 | 64*
C=CCOc1ccc(C(=O)CC)cc1OC | 85 | -4 | -3 | 94 | -2 | -9
O=C(N/N=C/c1ccc(O)cc1)Nc1cccc2nsnc12 | 100 | 1 | -22 | 95 | -6 | 62*
CCc1ccc(NC(=O)CSc2nnc(-c3ccco3)o2)cc1 | 100 | -25 | 19 | 100 | 3 | -9
CCOc1ccc(CCNC(=O)c2cccc(C#N)c2)cc1OCC | 90 | -27 | -2 | 90 | -4 | 3
CC(O)[C@H]1CNC(=O)C(=O)N1CCc1cc(C(F)(F)F)cc(C(F)(F)F)c1 (some centres not stated) | 91 | · | · | 103 | 2 | -17
O=c1c(-c2ccc(Br)cc2)coc2c(CN3CCCCC3)c(O)ccc12 | 100 | 1 | -22 | 103 | 2 | 16
Cc1cc(C(=O)N2CCCC(N3CCN(c4ccccc4C)CC3)C2)n(C)n1 (configuration not stated) | 107 | 5 | 1 | 112 | 7 | 59*
COc1ccc(CN2CCCC(N3CCN(c4cccc(Cl)c4)CC3)C2)cc1OC (configuration not stated) | 106 | 2 | -22 | 118 | 13 | 56*
CC(C)CNC(=S)NC(=O)c1csc([N+](=O)[O-])c1 | 104 | 4 | 2 | 105 | 3 | 6
CN(C)c1nc(NC(C)(C)C)nc(NC(C)(C)C)n1 | 93 | -1 | -4 | 101 | -6 | 59*
CCCCSc1nc2ccc(Nc3nc(N4CCOCC4)nc(N4CCOCC4)n3)cc2s1 | 100 | -5 | -2 | 101 | 2 | 57*
